Measured values from ChEMBL document CHEMBL5537199, “Discovery and SAR Study of Boronic Acid-Based Selective PDE3B Inhibitors from a Novel DNA-Encoded Library” (J Med Chem, 2024).
Active and inactive are the calls of the source. The rule behind the calls is not given here.

Key:
[1] = biological target: T1, cGMP-inhibited 3',5'-cyclic phosphodiesterase 3B (Homo sapiens, UniProt Q13370); experiment: Inhibition of full-length PDE3B (M1 to E1112 residues) (unknown origin) using FAM-cAMP as substrate incubated for 120 mins by TR-FRET IMAP assay
Method in brief: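 Buffer 50 mM Tris-HCl pH 7.5, 8.3 mM MgCl2, 1.7 mM EGTA, 0.05% BSA. Compounds run as a concentration curve with a top final concentration of 100 μM. DMSO and 10 μM trequinsin served as controls. Terbium TR-FRET ratio read at 520:490 nm.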
Target sequence in this assay (Q13370 whole entry, the tested form may be a part): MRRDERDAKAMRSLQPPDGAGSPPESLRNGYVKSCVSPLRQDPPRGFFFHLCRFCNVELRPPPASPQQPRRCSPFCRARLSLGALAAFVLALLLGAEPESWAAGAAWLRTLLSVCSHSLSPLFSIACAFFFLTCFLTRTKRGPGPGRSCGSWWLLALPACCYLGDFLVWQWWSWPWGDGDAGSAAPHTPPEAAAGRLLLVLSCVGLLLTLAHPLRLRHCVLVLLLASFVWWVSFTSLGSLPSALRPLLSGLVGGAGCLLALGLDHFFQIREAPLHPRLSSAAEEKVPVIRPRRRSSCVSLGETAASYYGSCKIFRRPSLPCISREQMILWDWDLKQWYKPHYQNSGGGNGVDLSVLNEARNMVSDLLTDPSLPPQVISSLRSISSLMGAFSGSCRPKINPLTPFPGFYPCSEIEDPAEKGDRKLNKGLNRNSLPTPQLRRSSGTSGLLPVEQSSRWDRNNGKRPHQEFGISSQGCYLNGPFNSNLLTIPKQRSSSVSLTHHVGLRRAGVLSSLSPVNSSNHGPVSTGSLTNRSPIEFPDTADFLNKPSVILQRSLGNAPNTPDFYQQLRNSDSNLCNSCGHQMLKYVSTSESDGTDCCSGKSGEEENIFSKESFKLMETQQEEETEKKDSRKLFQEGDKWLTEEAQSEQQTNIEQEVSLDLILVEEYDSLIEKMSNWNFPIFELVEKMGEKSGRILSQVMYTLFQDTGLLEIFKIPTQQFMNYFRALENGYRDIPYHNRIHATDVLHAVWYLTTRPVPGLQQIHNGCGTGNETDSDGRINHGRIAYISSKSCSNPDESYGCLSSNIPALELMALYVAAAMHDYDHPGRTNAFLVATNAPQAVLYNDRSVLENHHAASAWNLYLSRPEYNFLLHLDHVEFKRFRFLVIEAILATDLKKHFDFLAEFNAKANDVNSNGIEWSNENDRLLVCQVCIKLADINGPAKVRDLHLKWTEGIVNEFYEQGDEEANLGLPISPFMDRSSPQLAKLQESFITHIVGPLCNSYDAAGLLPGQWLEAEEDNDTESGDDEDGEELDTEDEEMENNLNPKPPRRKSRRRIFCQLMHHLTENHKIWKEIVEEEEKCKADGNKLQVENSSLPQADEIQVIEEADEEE

[2] = biological target: cGMP-inhibited 3',5'-cyclic phosphodiesterase 3A (Homo sapiens, UniProt Q14432); experiment: Inhibition of PDE3A (M1 to Q1141 residues) (unknown origin) using FAM-cAMP as substrate incubated for 45 mins by TR-FRET IMAP assay
Sequence of cGMP-inhibited 3',5'-cyclic phosphodiesterase 3A (Q14432 whole entry, the tested form may be a part): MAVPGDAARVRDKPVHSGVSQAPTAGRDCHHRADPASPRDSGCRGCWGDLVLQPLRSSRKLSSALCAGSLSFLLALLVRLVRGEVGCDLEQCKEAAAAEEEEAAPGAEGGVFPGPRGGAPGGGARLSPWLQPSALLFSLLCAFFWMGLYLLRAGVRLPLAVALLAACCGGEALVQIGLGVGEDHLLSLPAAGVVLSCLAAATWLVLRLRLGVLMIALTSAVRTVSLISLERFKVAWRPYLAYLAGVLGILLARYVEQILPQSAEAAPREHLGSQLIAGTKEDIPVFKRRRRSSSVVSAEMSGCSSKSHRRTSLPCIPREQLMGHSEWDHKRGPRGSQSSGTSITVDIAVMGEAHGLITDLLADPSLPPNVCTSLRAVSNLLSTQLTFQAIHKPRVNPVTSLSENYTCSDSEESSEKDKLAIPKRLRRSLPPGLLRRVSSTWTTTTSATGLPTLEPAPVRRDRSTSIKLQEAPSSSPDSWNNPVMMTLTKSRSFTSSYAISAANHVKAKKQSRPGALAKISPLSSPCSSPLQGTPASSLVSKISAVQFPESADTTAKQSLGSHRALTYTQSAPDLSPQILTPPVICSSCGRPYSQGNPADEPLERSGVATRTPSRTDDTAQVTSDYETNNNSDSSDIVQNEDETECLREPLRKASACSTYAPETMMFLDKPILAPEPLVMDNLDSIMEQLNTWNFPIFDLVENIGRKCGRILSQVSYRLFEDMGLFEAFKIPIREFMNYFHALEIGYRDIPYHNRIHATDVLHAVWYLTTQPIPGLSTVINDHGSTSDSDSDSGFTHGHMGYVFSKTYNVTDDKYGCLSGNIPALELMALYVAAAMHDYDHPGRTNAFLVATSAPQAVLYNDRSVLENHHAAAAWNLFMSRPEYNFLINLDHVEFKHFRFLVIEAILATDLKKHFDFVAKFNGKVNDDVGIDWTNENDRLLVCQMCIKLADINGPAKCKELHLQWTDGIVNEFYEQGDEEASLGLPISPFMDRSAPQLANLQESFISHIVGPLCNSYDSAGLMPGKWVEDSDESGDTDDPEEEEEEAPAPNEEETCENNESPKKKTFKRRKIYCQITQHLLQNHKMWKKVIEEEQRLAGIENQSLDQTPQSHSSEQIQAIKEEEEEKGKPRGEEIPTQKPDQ
Method in brief: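 Full-length PDE3A at 1.6 nM with 50 nM FAM-cAMP, 45 min reaction. Buffer 50 mM Tris-HCl pH 7.5, 8.3 mM MgCl2, 1.7 mM EGTA, 0.05% BSA. Compounds run as a concentration curve with a top final concentration of 100 μM. DMSO and 10 μM trequinsin served as controls. TR-FRET read at Ex 337 nm, Em 520/490 nm.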

[3] = Selectivity ratio of inhibition for PDE3A (M1 to Q1141 residues) (unknown origin) by IMAP assay to inhibition for PDE3B (M1 to E1112 residues) (unknown origin) by IMAP assay
[4] = Selectivity ratio of inhibition for PDE3A (M1 to Q1141 residues) (unknown origin) by RF-MS assay to inhibition for PDE3B (M1 to E1112 residues) (unknown origin) by RF-MS assay
[5] = biological target: T1, cGMP-inhibited 3',5'-cyclic phosphodiesterase 3B; experiment: Inhibition of PDE3B (unknown origin) expression in adipocytes assessed as reduction in lipid hydrolysis at 10 uM; type: cell-based
Target sequence in this assay (Q13370 whole entry, looked up, the tested form may be a part): as the sequence (Q13370 whole entry, the tested form may be a part) above

IC50 [1]	IC50 [2]	Selectivity ratio [3]	Selectivity ratio [4]	inhibition [5]	Compound
316 nM	> 100000 nM	> 300	46	Active	COCC(C)NC(=O)c1cc(NC(=O)c2cc(OC)c3ccc(OC)cc3n2)cc(B(O)O)c1 (stereo not given)
				Active	CC1CC(=O)NN=C1c1ccc(NC2=C(Cc3cccc(-c4ccccc4)c3)C(=O)CCC2)cc1 (stereo not given)
7.94 nM	5.01 nM	0.7	1.1	Active	CNC(=O)[C@@H](NC(=O)c1cc(NC(=O)c2cc(C)c3ccccc3n2)cc(B(O)O)c1)C1CCCCC1
1000 nM	1260 nM	1.2	1		CNC(=O)[C@@H](NC(=O)c1cc(NC(=O)c2ccc3cc(OC)ccc3n2)cc(B(O)O)c1)C1CCCCC1
